Source: PubChem (SRMLSC)
HUVEC prolif 384 = inhibitors of human endothelial cell proliferation. HUVEC proliferation, CellTiter-Glo luminescence, 72 h; hits give low values. viability, % at 10 µM (by protocol). actives 1.1% (n = 86,000);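 active = viability at or below 30%; inactive = viability above 30%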;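 note: 100% = median luminescence of DMSO-only cell control wells on each plate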
H69AR growth 86K = growth inhibitors of human H69AR lung tumor cells; H69AR lung tumor viability, ATP luminescence, 72 h; hits give low values; viability, % at 10 µM; actives 6% (n = 85,000);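 active = viability at or below 40%; inactive = viability above 40%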;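 note: multidrug resistant small cell line overexpressing MRP-1 efflux transporter; 100% = mean luminescence of untreated control wells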
HCT116 PTEN-null = suppresses growth of cells with PTEN deletion; HCT116 PTEN-null viability, CellTiter-Glo, 60 h; hits give low values; viability, % at 10 µM; actives 1.2% (n = 140,000); AID 827;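 active = viability at or below a set limit, 4 SD under the median of all tested compounds, cut at about 3.7% in these data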;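 note: PTEN knockout HCT116 line with beta catenin targeted HCT116 as companion control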
HCT116 bCat-KO = beta-catenin-lacking colon tumor cell growth suppression; HCT116 beta-catenin knockout viability, CellTiter-Glo, 60 h; hits give low values; viability, % at 10 µM; actives 1.5% (n = 140,000);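 active = viability at or under a set limit, the compound median less 4 SD, cut at about 6% in these data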;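 note: 0% = Hyamine 1622 control at 20 µM and 100% = untreated cell control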
Fibroblast inh = blocks proliferation of human lung fibroblasts. LL 47 human lung fibroblast viability, ATP luminescence; hits give low values. viability, % at 10 µM. actives 1.1% (n = 85,000). AID 719;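 active = viability at or below 50% in the single dose screen; inactive = viability above 50%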;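 note: compound exposure lasted 72 h before the ATP readout; 100% = median luminescence of untreated cell-only wells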
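Test system: LL 47 human lung fibroblasts; Quantity: 1,150 cells/well; Buffer or medium: IMEM plus 15% FBS; Dosing: tenfold compound dosing solution, DMSO at 0.1%; Timing: overnight cell rest, 72 h compound treatment at 37 °C; Detection: ATP-based CellTiter-Glo luminescent readout; Read-out basis: viability percentage against median untreated-cell control; Controls: cell-only wells, no compound.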
* marks the source's active call; other numbers are inactive results. The sample as a whole holds a higher share of hits than the screen did.

O=c1cc(-c2ccccc2)[nH]n1-c1nc2ccccc2[nH]1 was read as HUVEC prolif 384 54, HCT116 PTEN-null 8, HCT116 bCat-KO 4.5* and Fibroblast inh 27*.
For CCN(CC)S(=O)(=O)c1cccc(-c2nnc(SCC(=O)NC)n2CCc2ccccc2)c1 the results were HUVEC prolif 384 93, H69AR growth 86K 69, HCT116 PTEN-null 101, HCT116 bCat-KO 102 and Fibroblast inh 103.
Cc1onc(C(=O)N2CCC(C(N)=O)CC2)c1-c1ccccc1Cl was read as HUVEC prolif 384 100, H69AR growth 86K 91, HCT116 PTEN-null 96, HCT116 bCat-KO 96 and Fibroblast inh 101.
Screening O=[N+]([O-])c1ccc(/C=N/NC(=S)Nc2ccccc2)o1 returned HCT116 PTEN-null 48 and HCT116 bCat-KO 61.
Cc1ccccc1NC(=O)C1CCN(c2cc(-c3ccccc3)nc3ncnn23)CC1 was read as HUVEC prolif 384 104, H69AR growth 86K 37*, HCT116 PTEN-null 41, HCT116 bCat-KO 62 and Fibroblast inh 90.
`O=C(CNC(=O)c1ccc(Cl)cc1Cl)OCC(=O)c1ccc2c(c1)OCCO2` gave HCT116 PTEN-null 104 and HCT116 bCat-KO 89.
CCC(=O)NC(c1ccccc1OC)c1ccc2cccnc2c1O (stereo not drawn) was read as HUVEC prolif 384 4.1*, H69AR growth 86K 1.8*, HCT116 PTEN-null 2.7*, HCT116 bCat-KO 3.9* and Fibroblast inh 11*.
Cc1cc(N/N=C/c2ccccc2Cl)nc(NCc2ccccc2)n1 was read as HCT116 PTEN-null 26 and HCT116 bCat-KO 42.
Screening Cc1cc(=O)oc2cc(OCC3CC(c4ccccc4)=NO3)ccc12 (stereo not drawn) returned HUVEC prolif 384 64, H69AR growth 86K 24*, HCT116 PTEN-null 43, HCT116 bCat-KO 40 and Fibroblast inh 91.
For Cc1cccn2c(=O)c3cc(C(=O)N4c5ccccc5CC4C)n(C)c3nc12 (stereo not drawn) the results were HUVEC prolif 384 77, H69AR growth 86K 42, HCT116 PTEN-null 45, HCT116 bCat-KO 63 and Fibroblast inh 83.
`CN1CCN(c2ccc([N+](=O)[O-])cc2/C=N/NC(=O)c2cccc([N+](=O)[O-])c2)CC1` gave HCT116 PTEN-null 4 and HCT116 bCat-KO 5.3*.
Screening CN(C)S(=O)(=O)c1ccc(NC(=O)c2ccc(Br)o2)cc1 returned HUVEC prolif 384 95, H69AR growth 86K 69, HCT116 PTEN-null 94, HCT116 bCat-KO 104 and Fibroblast inh 99.
Screening CCN(CC)C(=O)CSc1nnc(-c2ccc(S(=O)(=O)N3CCCC3)cc2)o1 returned HUVEC prolif 384 97, H69AR growth 86K 76, HCT116 PTEN-null 102, HCT116 bCat-KO 97 and Fibroblast inh 102.
Cc1cc(C)n(-c2nc(NCCO)c3c4c(sc3n2)CCCC4)n1 was read as HUVEC prolif 384 78, H69AR growth 86K 11*, HCT116 PTEN-null 25, HCT116 bCat-KO 15 and Fibroblast inh 84.
`CCOC(=O)c1[nH]c(C)c(C(=O)OCC(=O)NC(=O)NC(C)(C)C)c1C` gave HUVEC prolif 384 100, H69AR growth 86K 82, HCT116 PTEN-null 55, HCT116 bCat-KO 44 and Fibroblast inh 101.
CCCCN1C(=O)CN(CCc2ccccc2)C(=O)C1c1ccc(OC)cc1 (stereo not drawn) was read as HUVEC prolif 384 104, H69AR growth 86K 38*, HCT116 PTEN-null 87, HCT116 bCat-KO 92 and Fibroblast inh 92.
O=C1c2ccccc2C2=Nc3ccccc3SC(c3cccc(F)c3)C12 (stereo not drawn) was read as HCT116 PTEN-null 3.5* and HCT116 bCat-KO 2.2*.
For COc1ccc(Cn2nnnc2C(C(C)C)N2CCc3ccccc32)cc1 (stereo not drawn) the results were HUVEC prolif 384 80, H69AR growth 86K 75, HCT116 PTEN-null 72, HCT116 bCat-KO 73 and Fibroblast inh 87.
For CCOc1cc(C(=O)N2CCN(c3ccc(C(C)=O)cc3)CC2)cc(OCC)c1OCC the results were HUVEC prolif 384 93, H69AR growth 86K 38*, HCT116 PTEN-null 95, HCT116 bCat-KO 86 and Fibroblast inh 100.
`Cn1c2ccccc2c(=O)c2c(=O)n(C3CCCCC3)c(-c3ccco3)nc21` gave HCT116 PTEN-null 3.4* and HCT116 bCat-KO 4.1*.
CC(C)C1C(C#N)=C(N)Oc2n[nH]c(-c3ccc4ccccc4c3)c21 (stereo not drawn) was read as HUVEC prolif 384 40, H69AR growth 86K 16*, HCT116 PTEN-null 25, HCT116 bCat-KO 25 and Fibroblast inh 62.
